Assay [1] concerns Pseudomonas aeruginosa. The assay is described as follows: Inhibition of biofilm formation in Pseudomonas aeruginosa PAO1 at 62.5 uM incubated for 6 hrs by crystal violet staining based method. It is filed as functional. Conditions: PAO1, 6 h. The method in brief:
(§1)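 P. aeruginosa PA01 biofilm. Cultures grown with or without test compound for 6 h. Biofilm biomass quantified by crystal violet staining (OD550). % inhibition calculated relative to DMSO control.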

Assay [2] can be described thus: Inhibition of quorum sensing system in Pseudomonas aeruginosa MH602 PlasB::gfp at 250 uM incubated for 15 hrs by GFP reporter gene assay. Summed up:
(§2)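 Reporter strain P. aeruginosa PlasB::gfp (PAMH602) makes its own AHL; lasB promoter drives GFP-ASV. Cultures incubated with compound over 250–31.25 µM at 37 °C for 15 h, then GFP fluorescence read at 535 nm. QSI expressed as % relative to untreated PAMH602 negative control. Furanone positive control.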
In general terms: In a reporter assay the amount or activity of a reporter protein is the signal.

A short description of assay [3]: Inhibition of quorum sensing system in Pseudomonas aeruginosa MH602 PlasB::gfp at 125 uM incubated for 15 hrs by GFP reporter gene assay. Summed up: as §2
Assay [4] is described as follows: Inhibition of quorum sensing system in Pseudomonas aeruginosa MH602 PlasB::gfp at 62.5 uM incubated for 15 hrs by GFP reporter gene assay. The method in brief: as §2
Assay [5] in a line: Inhibition of quorum sensing system in Pseudomonas aeruginosa MH602 PlasB::gfp at 31.25 uM incubated for 15 hrs by GFP reporter gene assay. Summed up:
as §2

Assay [6] has as its system Pseudomonas aeruginosa. The assay is described as follows: Toxicity in Pseudomonas aeruginosa MH602 PlasB::gfp assessed as inhibition of bacterial growth at 250 uM incubated for 15 hrs by spectrophotometry. The class given is organism-based. Conditions: MH602, 15 h, read-out: GI.
In assay [7] the test system is Pseudomonas aeruginosa. The assay is described as follows: Toxicity in Pseudomonas aeruginosa MH602 PlasB::gfp assessed as inhibition of bacterial growth at 125 uM incubated for 15 hrs by spectrophotometry. It is filed as organism-based. The settings on record: MH602, 15 h, read-out: GI.
Assay [8] has as its system Pseudomonas aeruginosa. The assay is described as follows: Toxicity in Pseudomonas aeruginosa MH602 PlasB::gfp assessed as inhibition of bacterial growth at 62.5 uM incubated for 15 hrs by spectrophotometry. The class given is organism-based. The settings on record: MH602, 15 h, read-out: GI.
Assay [9] has as its system Pseudomonas aeruginosa. Briefly: Toxicity in Pseudomonas aeruginosa MH602 PlasB::gfp assessed as inhibition of bacterial growth at 31.25 uM incubated for 15 hrs by spectrophotometry. The class given is organism-based. Conditions: MH602, 15 h, read-out: GI.
Assay [10] deals with Pseudomonas aeruginosa. Briefly: Inhibition of biofilm formation in Pseudomonas aeruginosa PAO1 at 250 uM incubated for 6 hrs by crystal violet staining based method. The class given is functional. The settings on record: for inhibition at 250 µM: PAO1, 6 h. Summed up:
as §1

Calls of active or inactive are those of the source. No cut-off for these calls is given here.

The values that follow come from ChEMBL document CHEMBL4316620, “Dihydropyrrolones as bacterial quorum sensing inhibitors” (Bioorg Med Chem Lett, 2019).

In the case of `C=C1C(c2ccc(Br)cc2)=CC(=O)N1c1ccsc1`, the inhibition at 62.5 µM was 47% in the assay on Pseudomonas aeruginosa [1] and at most 15% in the assay with Pseudomonas aeruginosa [8]. The inhibition in assay [2] came to 86%; in [3] it was 75%; in assay [4], 59.9%; in [5] it was 49.9%. For the same molecule, the inhibition at 250 µM in the assay on Pseudomonas aeruginosa [6] is above 30%; in the assay with Pseudomonas aeruginosa [10] it was 87.4%. In the assay with Pseudomonas aeruginosa [7], the inhibition at 125 µM was in the range of 15 to 30%. In addition, the inhibition at 31.25 µM with Pseudomonas aeruginosa [9] was at most 15%.
In the case of `C=C1C(c2ccc(Br)cc2)=CC(=O)N1c1ccc(C(F)(F)F)cc1`, the inhibition was determined as 52.8% in assay [2], 48.4% in assay [3], 45.8% in assay [4] and 11.2% in assay [5]. Besides, the figures for the inhibition at 250 µM in the assay with Pseudomonas aeruginosa [6] and with Pseudomonas aeruginosa [10] were at most 15% and 37.5%, respectively. For the same molecule, in the assay with Pseudomonas aeruginosa [7], the inhibition at 125 µM is at most 15%. Further, in the assay with Pseudomonas aeruginosa [8], the inhibition at 62.5 µM was at most 15%. Also, the inhibition at 31.25 µM in the assay with Pseudomonas aeruginosa [9] is at most 15%.
Regarding `C=C1NC(=O)C(C)=C1c1ccc(F)cc1`, the inhibition stood at 66.5% in assay [2], 59.9% in [3], 32.1% in [4] and 26.3% in assay [5]. Also, the inhibition at 250 µM in the assay with Pseudomonas aeruginosa [6] was at most 15%; with Pseudomonas aeruginosa [10] it was 4.4%. In addition, the inhibition at 125 µM with Pseudomonas aeruginosa [7] was at most 15%. Moreover, the inhibition at 62.5 µM in the assay on Pseudomonas aeruginosa [8] is at most 15%. Besides, the inhibition at 31.25 µM in the assay on Pseudomonas aeruginosa [9] was at most 15%.
For the molecule `C=C1NC(=O)C=C1c1ccc([N+](=O)[O-])cc1`, the inhibition in [2] came to 80.9%; in [3] it was 69.9%; in assay [4], 63.5%; in [5] it was 51.3%. Moreover, the inhibition at 250 µM in the assay on Pseudomonas aeruginosa [6] is 15 to 30%; in the assay on Pseudomonas aeruginosa [10] it was 57.2%. For the same molecule, the inhibition at 125 µM with Pseudomonas aeruginosa [7] is at most 15%. Also, in the assay with Pseudomonas aeruginosa [8], the inhibition at 62.5 µM is at most 15%. Besides, the inhibition at 31.25 µM in the assay with Pseudomonas aeruginosa [9] is at most 15%.
Turning to `C=C1NC(=O)C=C1c1cccc(F)c1`, the inhibition in [2] turned out to be 72.8%; in assay [3], 66.5%; in [4], 52.9%; in assay [5], 39.5%. Besides, the values for the inhibition at 250 µM with Pseudomonas aeruginosa [6] and with Pseudomonas aeruginosa [10] were at most 15% and 55.2%, respectively. In addition, the inhibition at 125 µM with Pseudomonas aeruginosa [7] is at most 15%. The inhibition at 62.5 µM in the assay with Pseudomonas aeruginosa [8] is at most 15%. In addition, the inhibition at 31.25 µM with Pseudomonas aeruginosa [9] was at most 15%.
Regarding `C=C1C(c2ccccc2F)=CC(=O)N1c1ccc(C)cc1`, the inhibition in [2] was 65%; in assay [3], 62.8%; in assay [4], 53.3%; in assay [5], 29.6%. Moreover, the figures for the inhibition at 250 µM in the assay on Pseudomonas aeruginosa [6] and in the assay on Pseudomonas aeruginosa [10] were at most 15% and 49.3%, respectively. The inhibition at 125 µM in the assay on Pseudomonas aeruginosa [7] is at most 15%. In addition, in the assay with Pseudomonas aeruginosa [8], the inhibition at 62.5 µM was at most 15%. Besides, in the assay with Pseudomonas aeruginosa [9], the inhibition at 31.25 µM is at most 15%.
Regarding `C=C1C(c2ccccc2F)=CC(=O)N1c1ccc(Cl)cc1`, the inhibition worked out at 59.4% in assay [2], 57.9% in [3], 51.6% in [4] and 36.2% in assay [5]. Moreover, the inhibition at 250 µM with Pseudomonas aeruginosa [6] was at most 15%; in the assay on Pseudomonas aeruginosa [10], 46.5%. Also, the inhibition at 125 µM in the assay on Pseudomonas aeruginosa [7] was at most 15%. For the same molecule, the inhibition at 62.5 µM in the assay with Pseudomonas aeruginosa [8] is at most 15%. For the same molecule, the inhibition at 31.25 µM with Pseudomonas aeruginosa [9] is at most 15%.
For `C=C1C(c2ccc(Br)cc2)=CC(=O)N1c1cccc(Br)c1`, the inhibition came out at 73.2% in [2], 60.3% in assay [3], 37.7% in assay [4] and 12.6% in assay [5]. The results for the inhibition at 250 µM in the assay with Pseudomonas aeruginosa [6] and in the assay on Pseudomonas aeruginosa [10] were at most 15% and 47.1%, respectively. For the same molecule, in the assay on Pseudomonas aeruginosa [7], the inhibition at 125 µM is at most 15%. In addition, the inhibition at 62.5 µM in the assay on Pseudomonas aeruginosa [8] is at most 15%. In addition, in the assay on Pseudomonas aeruginosa [9], the inhibition at 31.25 µM was at most 15%.
Turning to `O=C1C=C(c2ccsc2)CN1`, the inhibition in assay [2] is 72.1%; in [3] it was 49.3%; in [4], 26.6%; in assay [5] it was 24.7%. Besides, the inhibition at 250 µM in the assay with Pseudomonas aeruginosa [6] was at most 15%. Moreover, the inhibition at 125 µM with Pseudomonas aeruginosa [7] was at most 15%. For the same molecule, the inhibition at 62.5 µM in the assay with Pseudomonas aeruginosa [8] is at most 15%. The inhibition at 31.25 µM with Pseudomonas aeruginosa [9] was at most 15%. In addition, in the assay with Pseudomonas aeruginosa [10], the inhibition result was “inactive”.
Take `C=C1NC(=O)C=C1c1ccc(F)cc1`: the inhibition in assay [2] was 82.4%; in assay [3] it was 76.3%; in assay [4], 60.2%; in assay [5], 33.3%. Besides, the inhibition at 250 µM with Pseudomonas aeruginosa [6] is 15 to 30%; in the assay on Pseudomonas aeruginosa [10] it was 46.1%. The inhibition at 125 µM in the assay on Pseudomonas aeruginosa [7] was at most 15%. For the same molecule, the inhibition at 62.5 µM with Pseudomonas aeruginosa [8] is at most 15%. For the same molecule, the inhibition at 31.25 µM with Pseudomonas aeruginosa [9] is at most 15%.
For the molecule `C=C1C(c2ccc(Br)cc2)=CC(=O)N1c1ccc(Cl)cc1`, the inhibition came to 52.4% in [2], 50.3% in [3], 44.9% in assay [4] and 7.39% in assay [5]. Further, the values for the inhibition at 250 µM in the assay on Pseudomonas aeruginosa [6] and with Pseudomonas aeruginosa [10] were at most 15% and 43.8%, respectively. Moreover, in the assay on Pseudomonas aeruginosa [7], the inhibition at 125 µM is at most 15%. Also, the inhibition at 62.5 µM in the assay with Pseudomonas aeruginosa [8] is at most 15%. For the same molecule, the inhibition at 31.25 µM with Pseudomonas aeruginosa [9] was at most 15%.
On to `O=C1C=C(c2cccc(F)c2)CN1`, for which the inhibition in [2] came out at 67.2%; in assay [3] it was 45.5%; in assay [4], 24%; in assay [5] it was 22.4%. Moreover, the inhibition at 250 µM is at most 15% in the assay with Pseudomonas aeruginosa [6] and 21.4% in the assay with Pseudomonas aeruginosa [10]. Further, the inhibition at 125 µM with Pseudomonas aeruginosa [7] is at most 15%. For the same molecule, the inhibition at 62.5 µM in the assay with Pseudomonas aeruginosa [8] is at most 15%. In addition, the inhibition at 31.25 µM in the assay on Pseudomonas aeruginosa [9] was at most 15%.
For the molecule `C=C1C(c2ccc(Br)cc2)=CC(=O)N1c1ccc(OC)cc1`, the inhibition came out at 73.3% in assay [2], 61.8% in assay [3], 32.1% in [4] and 14.4% in assay [5]. Also, the inhibition at 250 µM was at most 15% with Pseudomonas aeruginosa [6] and 54.9% with Pseudomonas aeruginosa [10]. Also, the inhibition at 125 µM in the assay with Pseudomonas aeruginosa [7] was at most 15%. Also, the inhibition at 62.5 µM in the assay with Pseudomonas aeruginosa [8] is at most 15%. Besides, the inhibition at 31.25 µM with Pseudomonas aeruginosa [9] was at most 15%.
On to `C=C1NC(=O)C=C1c1ccc(CC)cc1`, for which the inhibition is 67.9% in [2], 59.6% in assay [3], 35.1% in [4] and 32.5% in assay [5]. Moreover, the inhibition at 250 µM is at most 15% in the assay on Pseudomonas aeruginosa [6] and 38.9% with Pseudomonas aeruginosa [10]. Besides, the inhibition at 125 µM with Pseudomonas aeruginosa [7] was at most 15%. Also, the inhibition at 62.5 µM in the assay with Pseudomonas aeruginosa [8] was at most 15%. Also, the inhibition at 31.25 µM in the assay on Pseudomonas aeruginosa [9] is at most 15%.
